Reference: ChEMBL document CHEMBL1141138, “A novel immunostimulator, N-[alpha-O-benzyl-N-(acetylmuramyl)-L-alanyl-D-isoglutaminyl]-N6-trans-(m-nitrocinnamoyl)-L-lysine, and its adjuvancy on the hepatitis B surface antigen” (J Med Chem, 2005)
Values joined by “and” are separate entries in the source; they are usually repeats but may differ in a detail not shown here. Identical values can stand only once.

What was measured:
[1] = In vivo toxicity (500 mg/kg) is assessed as mass index in mice thymus cells; type: organism-based; conditions: mouse
[2] = In vivo toxicity (100 mg/kg) is assessed as increase in mass index of mice spleen cells relative to control (56.4+/-11.5); type: organism-based; conditions: mouse
[3] = In vivo toxicity (100 mg/kg) is assessed as increase in mass index of mice thymus cells relative to control (44.1+/-5.13); type: organism-based; conditions: mouse
[4] = In vivo toxicity (500 mg/kg) is assessed as increase in mass index of mice spleen cells relative to control (56.4+/-11.5); type: organism-based; conditions: mouse
[5] = In vivo toxicity (100 mg/kg) is assessed as mass index in mice spleen cells; type: organism-based; conditions: mouse
[6] = In vivo toxicity (100 mg/kg) is assessed as mass index in mice thymus cells; type: organism-based; conditions: mouse
[7] = In vivo toxicity (500 mg/kg) is assessed as mass index in mice spleen cells; type: organism-based; conditions: mouse
P388 = assay: Increased inhibitory ratio against P388 mice tumor cells compared to control; type: functional, Mus musculus
Outline: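 Thioglycollate-elicited peritoneal macrophages from C57BL/6J mice (harvested 3 days after ip TG) were coincubated with P388 leukemia cells and compound for 72 h. P388 with compound alone served as the toxicity control. Surviving tumor cells were read by MTT at 570 nm, reference 630 nm. The inhibitory ratio was taken versus control.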

[8] = Effect of compound (10e-6 mol/L) on secretion of Interleukin-2 treated with bone marrow-derived dendritic cells in absence of lipopolysaccharide; type: functional, Mus musculus
Outline: (§1)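 BMDCs came from BALB/c bone marrow adherent cells grown with IL-4 and GM-CSF (10 ng/mL each); half the medium was renewed every other day. On day 5 cells were preincubated with compound for 30 min, then held ±LPS (1.0 μg/mL) for 48 h. Supernatant IL-2 and IL-12 (pg/mL) were measured by sandwich ELISA. Detection limits were 15.0 and 7.8 pg/mL.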

[9] = Effect of compound (10e-7 mol/L) on secretion of Interleukin-2 treated with bone marrow-derived dendritic cells in absence of lipopolysaccharide; type: functional, Mus musculus; outline: as §1
[10] = Effect of compound (10e-8 mol/L) on secretion of Interleukin-2 treated with bone marrow-derived dendritic cells in absence of lipopolysaccharide; type: functional, Mus musculus; outline: as §1
[11] = Effect of compound (10e-6 mol/L) on secretion of Interleukin-12 treated with bone marrow-derived dendritic cells in absence of lipopolysaccharide; type: functional, Mus musculus; outline: as §1
[12] = Effect of compound (10e-6 mol/L) on secretion of Interleukin-2 treated with bone marrow-derived dendritic cells in presence of lipopolysaccharide; type: functional, Mus musculus; outline: as §1
[13] = Effect of compound (10e-7 mol/L) on secretion of Interleukin-12 treated with bone marrow-derived dendritic cells in absence of lipopolysaccharide; type: functional, Mus musculus; outline: as §1
[14] = Effect of compound (10e-7 mol/L) on secretion of Interleukin-2 treated with bone marrow-derived dendritic cells in presence of lipopolysaccharide; type: functional, Mus musculus; outline: as §1
[15] = Effect of compound (10e-8 mol/L) on secretion of Interleukin-12 treated with bone marrow-derived dendritic cells in absence of lipopolysaccharide; type: functional, Mus musculus; outline: as §1
[16] = Effect of compound (10e-8 mol/L) on secretion of Interleukin-2 treated with bone marrow-derived dendritic cells in presence of lipopolysaccharide; type: functional, Mus musculus; outline: as §1
[17] = Effect of compound (10e-9 mol/L) on secretion of Interleukin-2 treated with bone marrow-derived dendritic cells in presence of lipopolysaccharide; type: functional, Mus musculus; outline: as §1
[18] = Effect of compound (10e-6 mol/L) on secretion of Interleukin-12 treated with bone marrow-derived dendritic cells in presence of lipopolysaccharide; type: functional, Mus musculus; outline: as §1
[19] = Effect of compound (10e-7 mol/L) on secretion of Interleukin-12 treated with bone marrow-derived dendritic cells in presence of lipopolysaccharide; type: functional, Mus musculus; outline: as §1
[20] = Effect of compound (10e-8 mol/L) on secretion of Interleukin-12 treated with bone marrow-derived dendritic cells in presence of lipopolysaccharide; type: functional, Mus musculus; outline: as §1
[21] = Effect of compound (10e-9 mol/L) on secretion of Interleukin-12 treated with bone marrow-derived dendritic cells in presence of lipopolysaccharide; type: functional, Mus musculus; outline: as §1
P815 [22] = assay: In vitro stimulatory effect on specific release of allogenic CTL cytotoxicity on P815 cells mediated by BMDC in presence of LPS; type: functional, Mus musculus
Outline: (§2)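 BALB/c (H-2d) BMDCs were pretreated with compound ±LPS for 24 h, then cocultured in quadruplicate with C57BL/6J (H-2b) splenocytes. Effectors harvested on day 6 were set to 5 × 10^5 cells and incubated with 1 × 10^4 P815 (H-2d) targets for 5 h. LDH release was read at OD450. Specific release = (E−S)/(M−S)×100; maximum release used 1% Triton X-100.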

Mus musculus [23] = assay: Effect (10 mg/kg/day*7 days, i.v.) on cyclophosphamide (CY, i.p.) treated mice (immunosuppressed animal model) assessed by CD4+/CD8+ ratio in peripheral blood mononuclear cells; type: functional
Outline: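 Male C57BL/6J mice given cyclophosphamide 30 (mg/kg)/day ip for 5 consecutive days, then randomized and dosed iv for 7 consecutive days. PBMCs collected on day 8; ratio of CD3+CD4+ to CD3+CD8+ T cells measured by flow cytometry (CD4-FITC, PE anti-CD8 staining). n = 3.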

Mus musculus [24] = assay: Effect (0.5 mg/kg/day*7 days, i.v.) on cyclophosphamide (CY, i.p.) treated mice (immunosuppressed animal model) assessed by CD4+/CD8+ ratio in peripheral blood mononuclear cells; type: functional
Mus musculus [25] = assay: Effect (2.0 mg/kg/day*7 days, i.v.) on cyclophosphamide (CY, i.p.) treated mice (immunosuppressed animal model) assessed by CD4+/CD8+ ratio in peripheral blood mononuclear cells; type: functional
P815 [26] = assay: In vitro stimulatory effect on increased rate of allogenic CTL cytotoxicity on P815 cells mediated by BMDC in presence of LPS; type: functional, Mus musculus; outline: as §2
Mus musculus [27] = species: Mus musculus; assay: Effect of compound (10e-6 mol/L) on rate of proliferation of murine splenocytes in absence of concanavalin A compared to control; type: functional
Outline: (§3)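 Normal murine splenocytes were exposed to compound with or without concanavalin A (2 μg/mL) for 72 h. Proliferation was read by MTT as OD570. Increased rate (%) was taken versus the matching control without or with ConA. Mean ± SD.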

Mus musculus [28] = species: Mus musculus; assay: Effect of compound (10e-7 mol/L) on rate of proliferation of murine splenocytes in absence of concanavalin A compared to control; type: functional; outline: as §3
Mus musculus [29] = species: Mus musculus; assay: Effect of compound (10e-8 mol/L) on rate of proliferation of murine splenocytes in absence of concanavalin A compared to control; type: functional; outline: as §3
Mus musculus [30] = species: Mus musculus; assay: Effect of compound (10e-9 mol/L) on rate of proliferation of murine splenocytes in absence of concanavalin A compared to control; type: functional; outline: as §3
Mus musculus [31] = species: Mus musculus; assay: Effect of compound (10e-6 mol/L) on rate of proliferation of murine splenocytes in presence of concanavalin A compared to control; type: functional; outline: as §3
Mus musculus [32] = species: Mus musculus; assay: Effect of compound (10e-7 mol/L) on rate of proliferation of murine splenocytes in presence of concanavalin A compared to control; type: functional; outline: as §3
Mus musculus [33] = species: Mus musculus; assay: Effect of compound (10e-8 mol/L) on rate of proliferation of murine splenocytes in presence of concanavalin A compared to control; type: functional; outline: as §3
Mus musculus [34] = species: Mus musculus; assay: Effect of compound (10e-9 mol/L) on rate of proliferation of murine splenocytes in presence of concanavalin A compared to control; type: functional; outline: as §3
P815 [35] = assay: In vitro stimulatory effect on specific release of allogenic CTL cytotoxicity on P815 cells mediated by BMDC in absence of LPS; type: functional, Mus musculus; outline: as §2
P815 [36] = assay: In vitro stimulatory effect on increased rate of allogenic CTL cytotoxicity on P815 cells mediated by BMDC in absence of LPS; type: functional, Mus musculus; outline: as §2

CC(=O)N[C@H]1[C@@H](OCc2ccccc2)O[C@H](CO)[C@@H](O)[C@@H]1O[C@H](C)C(=O)N[C@@H](C)C(=O)N[C@H](CCC(=O)N[C@@H](CCCCNC(=O)/C=C/c1cccc([N+](=O)[O-])c1)C(N)=O)C(N)=O
Mass index [1]: 43.5 mg/10g body weight
Mass index [2]: 6%
Mass index [3]: -1.4% and -2.8%
Mass index [4]: 53%
Mass index [5]: 59.9 mg/10g body weight
Mass index [6]: 42.8 mg/10g body weight
Mass index [7]: 86.1 mg/10g body weight
IR (P388): 71%
Activity [8]: 103 pg/mL
Activity [9]: 76 pg/mL
Activity [10]: 60 pg/mL
Activity [11]: 918 pg/mL
Activity [12]: 132 pg/mL
Activity [13]: 786 pg/mL
Activity [14]: 117 pg/mL
Activity [15]: 725 pg/mL
Activity [16]: 107 pg/mL
Activity [17]: 94.8 pg/mL
Activity [18]: 988 pg/mL
Activity [19]: 838 pg/mL
Activity [20]: 819 pg/mL
Activity [21]: 800 pg/mL
Release (P815 [22]): 35.7% and 31.3% and 28.5% and 23.8%
Ratio (Mus musculus [23]): 4.47
Ratio (Mus musculus [24]): 3.18
Ratio (Mus musculus [25]): 4.14
Increase (P815 [26]): 82% and 49% and 28%
Increase (Mus musculus [27]): 191%
Increase (Mus musculus [28]): 75%
Increase (Mus musculus [29]): 27.3%
Increase (Mus musculus [30]): 5.41%
Increase (Mus musculus [31]): 82%
Increase (Mus musculus [32]): 38%
Increase (Mus musculus [33]): 15%
Increase (Mus musculus [34]): 7.8%

O=P1(N(CCCl)CCCl)NCCCO1 (stereo not drawn) [CYCLOPHOSPHAMIDE ANHYDROUS]
Ratio (Mus musculus [23]): 2.4

CCCCCCCCCCCCCCCCCC(=O)NCCCC[C@H](NC(=O)CC[C@@H](NC(=O)[C@H](C)NC(=O)[C@@H](C)O[C@H]1[C@H](O)[C@@H](CO)OC(O)[C@@H]1NC(C)=O)C(N)=O)C(=O)O (stereo partly drawn) [ROMURTIDE]
IR (P388): 45%
Release (P815 [35]): 31.7%
Release (P815 [22]): 30.7%
Increase (P815 [36]): 187%
Increase (P815 [26]): 45%
Increase (Mus musculus [27]): 122%
Increase (Mus musculus [31]): 67%
